ChEMBL document CHEMBL3352221, “Acyclic tethers mimicking subunits of polysaccharide ligands: selectin antagonists” (ACS Med Chem Lett, 2014)
Active and inactive are the calls of the source. The rule behind the calls is not given here.

What was measured:
P-selectin [1] = biological target: T1, P-selectin (Homo sapiens, UniProt P16109); test: Antagonist activity at P-selectin (unknown origin) by surface plasmon resonance-based dynamic assay
T1 sequence (P16109 whole entry): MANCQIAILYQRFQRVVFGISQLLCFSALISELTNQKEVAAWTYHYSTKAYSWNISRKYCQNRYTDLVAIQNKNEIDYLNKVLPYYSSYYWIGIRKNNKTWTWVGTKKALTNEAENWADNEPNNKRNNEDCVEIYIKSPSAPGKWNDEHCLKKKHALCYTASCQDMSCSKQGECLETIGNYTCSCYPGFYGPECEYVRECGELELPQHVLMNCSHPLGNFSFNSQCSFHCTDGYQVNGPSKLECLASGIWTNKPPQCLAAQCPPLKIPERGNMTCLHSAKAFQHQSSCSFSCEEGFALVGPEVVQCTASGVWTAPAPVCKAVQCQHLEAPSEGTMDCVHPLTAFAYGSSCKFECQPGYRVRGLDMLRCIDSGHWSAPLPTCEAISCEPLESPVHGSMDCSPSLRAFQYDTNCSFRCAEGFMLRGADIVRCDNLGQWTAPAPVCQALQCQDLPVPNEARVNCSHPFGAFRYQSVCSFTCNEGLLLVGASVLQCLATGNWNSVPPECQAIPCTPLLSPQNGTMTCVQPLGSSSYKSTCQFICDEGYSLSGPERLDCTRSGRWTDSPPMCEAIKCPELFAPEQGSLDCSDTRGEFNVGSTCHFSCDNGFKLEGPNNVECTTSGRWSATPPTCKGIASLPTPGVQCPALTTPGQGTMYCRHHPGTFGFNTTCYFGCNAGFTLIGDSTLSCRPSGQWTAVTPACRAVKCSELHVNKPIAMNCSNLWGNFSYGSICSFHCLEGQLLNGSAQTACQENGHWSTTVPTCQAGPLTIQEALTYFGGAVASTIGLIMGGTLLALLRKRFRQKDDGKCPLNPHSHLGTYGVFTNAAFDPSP

E-selectin = biological target: T2, E-selectin (Homo sapiens, UniProt P16581); test: Antagonist activity at E-selectin (unknown origin) assessed as adhesion to [3H]thymidine-labelled human HL60 cells by static assay; type: cell-based, HL-60
T2 sequence (P16581 whole entry): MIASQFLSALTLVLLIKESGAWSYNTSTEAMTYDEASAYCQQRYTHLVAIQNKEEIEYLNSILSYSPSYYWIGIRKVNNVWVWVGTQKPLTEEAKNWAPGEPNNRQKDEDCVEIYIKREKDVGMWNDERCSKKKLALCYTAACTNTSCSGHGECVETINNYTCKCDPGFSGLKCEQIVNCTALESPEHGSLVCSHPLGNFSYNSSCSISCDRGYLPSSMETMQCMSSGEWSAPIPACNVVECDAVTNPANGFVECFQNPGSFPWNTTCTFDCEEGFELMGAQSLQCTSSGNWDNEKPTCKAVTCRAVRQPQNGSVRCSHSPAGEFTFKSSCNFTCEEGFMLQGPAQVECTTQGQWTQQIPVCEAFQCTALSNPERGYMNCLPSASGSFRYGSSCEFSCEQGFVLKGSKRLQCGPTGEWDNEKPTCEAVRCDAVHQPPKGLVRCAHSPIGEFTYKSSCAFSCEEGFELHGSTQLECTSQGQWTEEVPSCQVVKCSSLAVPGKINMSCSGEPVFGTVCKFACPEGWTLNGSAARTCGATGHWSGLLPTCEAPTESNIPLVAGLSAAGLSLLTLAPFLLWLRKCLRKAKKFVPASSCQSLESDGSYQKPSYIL
Method in brief: (§1)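 HL-60 cells labelled with [3H]thymidine in the culture medium. Wells precoated with goat anti-human IgG, then E- or P-selectin IgG (per line) captured. Labelled cells incubated on the immobilized selectin with test compound over a dose range. Non-adherent cells washed off, bound radioactivity counted, and IC50 derived from the dose-dependent loss of adherent cells.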

P-selectin [2] = biological target: T1, P-selectin; test: Antagonist activity at P-selectin (unknown origin) assessed as adhesion to [3H]thymidine-labelled human HL60 cells by static assay; type: cell-based, HL-60; method in brief: as §1
Mus musculus = test: Inhibition of TNFalpha-induced decrease in leukocyte rolling flux in mouse cremaster at 100 mg/kg, iv; type: functional, organism-based; design: dose 100 mg/kg
Method in brief: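 Intravital microscopy of mouse cremaster. Mice receive rmTNFα in 150 μL saline. Compound in saline, or saline alone, is given intrajugularly at 100 mg/kg. Leukocyte rolling is read before and 10 min after injection. Means of 5 readings per venule, 10 venules per mouse, 5–6 mice per condition (±SEM).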

Row | SMILES | IC50 (P-selectin [1]) | IC50 (E-selectin) | IC50 (P-selectin [2]) | inhibition (Mus musculus)
1 | COC(=O)[C@H](O[C@@H]1O[C@H](CO)[C@H](OC(=O)c2ccccc2)[C@H](O[C@H](Cc2ccccc2)C(=O)O)[C@H]1OC(=O)c1ccccc1)[C@@H](O[C@@H]1O[C@@H](C)[C@@H](O)[C@@H](O)[C@@H]1O)C(=O)OC(C)C | 16 µM | – | – | –
2 | CC(C)OC(=O)[C@H](O[C@H]1O[C@@H](CO)[C@H](OC(=O)c2ccccc2)[C@@H](O[C@@H](Cc2ccccc2)C(=O)O)[C@H]1OC(=O)c1ccccc1)[C@@H](O[C@H]1O[C@@H](C)[C@@H](O)[C@@H](O)[C@@H]1O)C(=O)OCCc1cn(CCCCCOC(=O)[C@H](O[C@@H]2O[C@@H](C)[C@@H](O)[C@@H](O)[C@H]2O)[C@@H](O[C@@H]2O[C@H](CO)[C@H](OC(=O)c3ccccc3)[C@H](O[C@H](Cc3ccccc3)C(=O)O)[C@H]2OC(=O)c2ccccc2)C(=O)OC(C)C)nn1 | 8 µM | – | – | –
3 | CC(C)OC(=O)[C@H](O[C@@H]1O[C@@H](C)[C@@H](O)[C@@H](O)[C@@H]1O)[C@@H](O[C@@H]1O[C@H](CO)[C@H](OC(=O)c2ccccc2)[C@H](O[C@H](Cc2ccccc2)C(=O)O)[C@H]1OC(=O)c1ccccc1)C(=O)OC(C)C | 8 µM | 76 µM | 67 µM | –
4 | CC(C)OC(=O)[C@H](O[C@@H]1O[C@@H](C)[C@@H](O)[C@@H](O)[C@@H]1O)[C@@H](O[C@@H]1O[C@H](CO)[C@H](OC(=O)c2ccccc2)[C@H](O[C@H](Cc2ccccc2)C(=O)O)[C@H]1O)C(=O)OC(C)C | 19 µM | – | – | –
5 | COC(=O)[C@H](O[C@@H]1O[C@@H](C)[C@@H](O)[C@@H](O)[C@@H]1O)[C@@H](O[C@@H]1O[C@H](CO)[C@H](O)[C@H](O[C@H](Cc2ccccc2)C(=O)O)[C@H]1OC(=O)c1ccccc1)C(=O)OC | 520 µM | 2080 µM | 1900 µM | –
6 | COC(=O)[C@H](O[C@@H]1O[C@@H](C)[C@@H](O)[C@@H](O)[C@@H]1O)[C@@H](O[C@@H]1O[C@H](CO)[C@H](O)[C@H](O[C@H](Cc2ccccc2)C(=O)O)[C@H]1O)C(=O)OC | – | 5460 µM | 4840 µM | –
7 | COC(=O)[C@H](O[C@@H]1O[C@@H](C)[C@@H](O)[C@@H](O)[C@@H]1O)[C@@H](O[C@@H]1O[C@H](CO)[C@H](OC(=O)c2ccccc2)[C@H](O[C@H](Cc2ccccc2)C(=O)O)[C@H]1OC(=O)c1ccccc1)C(=O)OC | 18 µM | 140 µM | 110 µM | –
8 | CC(=O)N[C@H]1[C@H]([C@H](O)[C@H](O)CO)O[C@@](O[C@H]2[C@@H](O)[C@@H](CO)O[C@@H](O[C@@H]([C@H](O[C@@H]3O[C@@H](C)[C@@H](O)[C@@H](O)[C@@H]3O)[C@H](C=O)NC(C)=O)[C@H](O)CO)[C@@H]2O)(C(=O)O)C[C@@H]1O | – | – | – | Active
9 | COC(=O)[C@H](O[C@@H]1O[C@@H](C)[C@@H](O)[C@@H](O)[C@@H]1O)[C@@H](O[C@@H]1O[C@H](CO)[C@H](OC(=O)c2ccccc2)[C@H](O[C@H](Cc2ccccc2)C(=O)O)[C@H]1OC(=O)c1ccccc1)C(=O)OC(C)C | 21 µM | – | – | –
10 | CC(C)OC(=O)[C@H](O[C@@H]1O[C@@H](C)[C@@H](O)[C@@H](O)[C@@H]1O)[C@@H](O[C@@H]1O[C@H](CO)[C@H](O)[C@H](O[C@H](Cc2ccccc2)C(=O)O)[C@H]1OC(=O)c1ccccc1)C(=O)OC(C)C | 34 µM | 220 µM | 190 µM | –
